Results on 24 molecules are retold here after ChEMBL document CHEMBL3632513, “Synthesis of donepezil-based multifunctional agents for the treatment of Alzheimer's disease” (Bioorg Med Chem Lett, 2015).

pIC50: −log10 of the molar value. Converted amounts (≈) assume the structure as drawn. The source made the active and inactive calls. The rule behind the calls is not given here.

For one series, the target named is Cholinesterase (Equus caballus, UniProt P81908). Briefly: Inhibition of equine serum BuChE using butyrylthiocholine iodide as substrate preincubated for 15 mins by Ellman's method. For orientation: Ellman's reagent forms a yellow product with free thiols.
Cholinesterase, sequence (P81908 whole entry): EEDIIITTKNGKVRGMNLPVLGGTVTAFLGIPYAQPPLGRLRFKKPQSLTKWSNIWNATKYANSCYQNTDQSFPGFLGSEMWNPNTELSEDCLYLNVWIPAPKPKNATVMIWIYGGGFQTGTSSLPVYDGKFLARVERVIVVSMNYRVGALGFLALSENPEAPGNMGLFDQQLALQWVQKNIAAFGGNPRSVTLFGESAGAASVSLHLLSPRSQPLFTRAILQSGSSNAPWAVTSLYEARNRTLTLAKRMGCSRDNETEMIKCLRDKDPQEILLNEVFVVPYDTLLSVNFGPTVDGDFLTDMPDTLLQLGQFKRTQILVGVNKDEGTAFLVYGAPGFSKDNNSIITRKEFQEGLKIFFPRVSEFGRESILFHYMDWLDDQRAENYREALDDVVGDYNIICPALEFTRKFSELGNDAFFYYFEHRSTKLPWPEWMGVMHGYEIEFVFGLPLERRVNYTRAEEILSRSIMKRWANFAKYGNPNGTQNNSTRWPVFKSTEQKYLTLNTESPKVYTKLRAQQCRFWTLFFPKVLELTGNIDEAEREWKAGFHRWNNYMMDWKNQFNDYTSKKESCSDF
For series [1], the target named is Amyloid-beta precursor protein (Homo sapiens) (UniProt P05067). In words: Inhibition of self-induced amyloid beta (1-42) aggregation (unknown origin) at 25 uM after 48 hrs by thioflavin T fluorescence method. In outline: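 Thioflavin T fluorometric assay of self-induced Aβ1–42 aggregation, with test compounds and the curcumin reference each at 25. Results are reported as percent inhibition of aggregation.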
Amyloid-beta precursor protein (Homo sapiens), sequence (P05067 whole entry): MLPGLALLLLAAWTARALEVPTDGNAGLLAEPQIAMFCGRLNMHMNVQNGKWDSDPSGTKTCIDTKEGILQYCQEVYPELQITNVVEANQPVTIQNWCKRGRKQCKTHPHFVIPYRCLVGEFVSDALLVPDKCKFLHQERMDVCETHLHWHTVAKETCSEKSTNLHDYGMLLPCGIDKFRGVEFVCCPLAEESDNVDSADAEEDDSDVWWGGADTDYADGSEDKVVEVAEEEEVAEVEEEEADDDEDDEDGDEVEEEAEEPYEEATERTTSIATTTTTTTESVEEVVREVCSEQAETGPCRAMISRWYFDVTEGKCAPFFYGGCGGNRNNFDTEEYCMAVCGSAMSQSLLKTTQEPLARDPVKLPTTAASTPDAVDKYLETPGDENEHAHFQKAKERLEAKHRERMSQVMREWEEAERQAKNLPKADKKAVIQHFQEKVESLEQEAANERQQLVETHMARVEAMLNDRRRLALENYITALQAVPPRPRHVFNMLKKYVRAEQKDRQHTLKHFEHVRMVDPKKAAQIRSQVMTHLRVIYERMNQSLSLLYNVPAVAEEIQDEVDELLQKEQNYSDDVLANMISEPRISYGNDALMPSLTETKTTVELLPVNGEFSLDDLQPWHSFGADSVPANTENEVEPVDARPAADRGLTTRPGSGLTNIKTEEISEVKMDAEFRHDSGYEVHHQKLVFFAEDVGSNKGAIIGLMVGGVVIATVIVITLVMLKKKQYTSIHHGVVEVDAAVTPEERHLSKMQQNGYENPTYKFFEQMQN

Series [2] in a line: Lipophilicity, log P of the compound by […]. Particulars: octanol/water. The format is physicochemical.
Series [3] is described as follows: Selectivity ratio of IC50 for equine BuChE to IC50 for electric eel AChE. The method in brief: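 Both IC50 values come from Ellman's method, using AChE from electric eel and BuChE from equine serum. Selectivity for AChE is calculated as IC50(BuChE)/IC50(AChE).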
Series [4] can be described thus: Antioxidant activity assessed as DPPH scavenging activity at 10 to 60 ug/ml after 30 mins.
The target of the next series is Acetylcholinesterase (Electrophorus electricus, UniProt O42275). In words: Inhibition of electric eel AChE using acetylthiocholine iodide as substrate preincubated for 15 mins by Ellman's method.
Acetylcholinesterase, sequence (O42275 whole entry): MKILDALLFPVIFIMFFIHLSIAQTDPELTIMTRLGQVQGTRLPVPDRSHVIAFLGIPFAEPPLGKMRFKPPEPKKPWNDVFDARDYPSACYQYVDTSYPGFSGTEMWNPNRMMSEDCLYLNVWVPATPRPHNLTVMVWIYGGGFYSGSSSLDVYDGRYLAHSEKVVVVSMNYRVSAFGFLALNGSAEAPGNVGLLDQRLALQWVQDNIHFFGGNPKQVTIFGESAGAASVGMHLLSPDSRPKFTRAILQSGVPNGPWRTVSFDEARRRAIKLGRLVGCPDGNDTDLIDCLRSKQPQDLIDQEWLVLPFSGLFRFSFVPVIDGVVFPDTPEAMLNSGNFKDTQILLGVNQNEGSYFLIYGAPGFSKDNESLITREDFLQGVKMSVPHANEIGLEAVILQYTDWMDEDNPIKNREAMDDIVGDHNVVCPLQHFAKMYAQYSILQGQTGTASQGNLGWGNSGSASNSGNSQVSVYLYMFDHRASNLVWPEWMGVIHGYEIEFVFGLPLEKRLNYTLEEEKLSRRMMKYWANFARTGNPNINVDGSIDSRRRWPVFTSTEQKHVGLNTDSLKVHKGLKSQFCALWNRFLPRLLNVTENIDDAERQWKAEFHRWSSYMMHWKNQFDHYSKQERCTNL
Series [5] deals with Acetylcholinesterase (Electrophorus electricus) (UniProt O42275). In words: Mixed-type of inhibition in electric eel AChE at 0.5 to 2 uM by Lineweaver-Burk plot method.
Acetylcholinesterase (Electrophorus electricus), sequence (O42275 24-633 limits assumed): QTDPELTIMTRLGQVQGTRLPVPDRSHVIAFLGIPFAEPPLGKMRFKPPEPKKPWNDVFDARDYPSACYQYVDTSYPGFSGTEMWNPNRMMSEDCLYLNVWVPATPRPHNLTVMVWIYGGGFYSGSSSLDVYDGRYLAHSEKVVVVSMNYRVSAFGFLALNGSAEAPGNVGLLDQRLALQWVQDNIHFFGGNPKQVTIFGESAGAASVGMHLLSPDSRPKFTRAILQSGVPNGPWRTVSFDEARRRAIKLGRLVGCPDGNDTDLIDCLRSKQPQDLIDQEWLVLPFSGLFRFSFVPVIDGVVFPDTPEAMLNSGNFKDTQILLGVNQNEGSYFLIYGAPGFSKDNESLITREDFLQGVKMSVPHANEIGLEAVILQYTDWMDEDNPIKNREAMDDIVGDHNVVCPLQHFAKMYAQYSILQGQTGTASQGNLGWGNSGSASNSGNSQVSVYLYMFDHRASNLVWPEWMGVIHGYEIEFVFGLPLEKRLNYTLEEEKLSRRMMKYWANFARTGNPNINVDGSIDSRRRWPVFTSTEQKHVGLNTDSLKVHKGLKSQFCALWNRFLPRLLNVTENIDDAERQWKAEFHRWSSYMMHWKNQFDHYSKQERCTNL
A short description of series [6]: Metal chelating activity of the compound assessed as Zn2+ complex formation after 20 mins by UV-vis spectrophotometry. The series is classed as physicochemical.
Series [7] addresses Cholinesterase (Equus caballus) (UniProt P81908). Briefly: Non-competitive inhibition in equine BuChE at 10 to 40 uM by Lineweaver-Burk plot method.
The target is the same in series [8]. In words: Mixed-type of inhibition in equine BuChE at 10 to 40 uM by Lineweaver-Burk plot method.

Cholinesterase (Equus caballus), sequence (P81908 whole entry): as the sequence (P81908 whole entry) above

As a reminder, the pIC50 is the negative decadic logarithm of the IC50, by convention in mol/L. High values mean a low IC50, low ones a high IC50. By inhibition is commonly meant the drop in the measured response relative to a control, in per cent. The logP is the decadic logarithm of the partition coefficient of the neutral form, usually between octanol and water. A higher logP goes with a more lipophilic compound. In general, IC50 refers to the midpoint of a concentration-inhibition curve. With `COc1cc2c(cc1OC)C(=O)C(C(=O)Nc1cccc(F)c1)C2` (centres undefined), the pIC50 against Cholinesterase was 5.65; against Acetylcholinesterase, 6.61. The inhibition in series [1] was determined as 38.7%. The molecule further gave a logP in series [2] of 2.36. Also, the Ratio IC50 in series [3] was 9.1. Moreover, the half-maximal inhibitory concentration (IC50) in series [4] was 58.11 µg/mL (≈ 176 µM).

Take `COc1cc2c(cc1OC)C(=O)C(C(=O)Nc1ccc(Br)cc1)C2` (centres undefined): the negative-log IC50 (pIC50) on Cholinesterase was 5.44; on Acetylcholinesterase it was 6.85. The same molecule yielded an inhibition in series [1] of 47.6%. Besides, the logP in series [2] worked out at 3.03. Also, the Ratio IC50 in series [3] amounted to 26.1. Moreover, the IC50 in [4] is 72.14 µg/mL (≈ 185 µM).

In the case of `Cc1c(C)c2c(c(C)c1O)CCC(C)(C(=O)O)O2` (centres undefined) [TROLOX], the half-inhibitory concentration (IC50) in series [4] is 20.87 µg/mL (≈ 83.4 µM).

Turning to `CCOc1ccccc1NC(=O)C1Cc2cc(OC)c(OC)cc2C1=O` (centres undefined), the figures for the pIC50 at Cholinesterase and against Acetylcholinesterase were 5.18 and 6.11, respectively. In [1], this molecule gave an inhibition of 38.1%. In addition, the logP in series [2] came out at 2.42. Also, the Ratio IC50 in series [3] came to 8.6. In series [4], the IC50 is 63.67 µg/mL (≈ 179 µM).

With `CCc1ccccc1NC(=O)C1Cc2cc(OC)c(OC)cc2C1=O` (centres undefined), the figures for the negative logarithm of the IC50 (pIC50) against Cholinesterase and on Acetylcholinesterase were 5.20 and 6.07, respectively. The inhibition in [1] worked out at 21.8%. Moreover, the logP in [2] was 3.11. Further, the Ratio IC50 in series [3] came to 7.3. In addition, the half-maximal inhibitory concentration (IC50) in series [4] came to 55 µg/mL (≈ 162 µM).

Regarding `CCc1ccc(NC(=O)C2Cc3cc(OC)c(OC)cc3C2=O)cc1` (centres undefined), the pIC50 is 5.53 against Cholinesterase and 6.19 against Acetylcholinesterase. In addition, the inhibition in [1] was found to be 32.1%. Further, the logP in series [2] was 3.11. In addition, the Ratio IC50 in series [3] was 4.6. Further, the half-inhibitory concentration (IC50) in series [4] came to 76.15 µg/mL (≈ 224 µM).

`COc1cc2c(cc1OC)C(=O)C(C(=O)Nc1ccccc1C)C2` (centres undefined): the pIC50 at Cholinesterase is 5.51; against Acetylcholinesterase, 6.44. In series [1], this molecule registered an inhibition of 40.3%. Moreover, the logP in series [2] came to 2.69. The Ratio IC50 in [3] turned out to be 8.5. Besides, the IC50 in series [4] was determined as 43.74 µg/mL (≈ 134 µM).

Turning to `COc1cc2c(cc1OC)C(=O)C(C(=O)Nc1ccccc1F)C2` (centres undefined), the pIC50 at Cholinesterase was 5.49; on Acetylcholinesterase, 7.10. The molecule also displayed an inhibition in series [1] of 55.3%. In addition, in series [2], the logP is 2.36. In [5], the inhibition result was “Active”. Also, the Ratio IC50 in [3] came out at 40.1. Besides, the 50% inhibitory concentration (IC50) in [4] amounted to 75.68 µg/mL (≈ 230 µM). Also, the result in [6] was Active.

`COc1cc2c(cc1OC)C(=O)C(C(=O)Nc1ccc(F)cc1)C2` (centres undefined): the pIC50 on Cholinesterase was 5.58; at Acetylcholinesterase it was 6.96. The molecule also gave an inhibition in series [1] of 45.4%. For the same molecule, in series [2], the logP worked out at 2.36. In [3], the Ratio IC50 was found to be 24.1. For the same molecule, the IC50 in [4] stood at 54.96 µg/mL (≈ 167 µM).

On to `COc1cccc(NC(=O)C2Cc3cc(OC)c(OC)cc3C2=O)c1` (centres undefined), for which the inhibition result in [7] and in series [8] was “Active” throughout. In addition, the negative logarithm of the IC50 (pIC50) against Cholinesterase is 5.68; on Acetylcholinesterase, 6.27. The molecule also came in with an inhibition in [1] of 30.2%. This molecule showed a log partition coefficient (logP) in series [2] of 2.08. Further, the Ratio IC50 in series [3] was 3.9. The IC50 in series [4] was 38.94 µg/mL (≈ 114 µM). The outcome in series [6] was Active.

`COc1cc2c(cc1OC)C(=O)C(C(=O)Nc1ccccc1Cl)C2` (centres undefined): the pIC50 against Cholinesterase is 5.15; on Acetylcholinesterase, 6.52. This molecule also returned an inhibition in series [1] of 40.4%. Further, in series [2], the logP was determined as 2.76. Moreover, in series [3], the Ratio IC50 is 23.7. In addition, in series [4], the IC50 was 65.92 µg/mL (≈ 191 µM).

Consider `COc1cc2c(cc1OC)C(=O)C(C(=O)Nc1ccc(Cl)cc1)C2` (centres undefined), for which the values for the negative logarithm of the IC50 (pIC50) at Cholinesterase and at Acetylcholinesterase were 5.36 and 6.30, respectively. The molecule further yielded an inhibition in [1] of 38.2%. Also, in series [2], the log partition coefficient (logP) came to 2.76. The Ratio IC50 in [3] is 8.8. For the same molecule, in series [4], the 50% inhibitory concentration (IC50) was determined as 56.76 µg/mL (≈ 164 µM).

In the case of `COc1ccc(NC(=O)C2Cc3cc(OC)c(OC)cc3C2=O)cc1` (centres undefined), the pIC50 on Cholinesterase is 5.54; on Acetylcholinesterase, 6.28. The same molecule gave an inhibition in series [1] of 34.5%. Besides, the logP in series [2] is 2.08. For the same molecule, the Ratio IC50 in series [3] came out at 5.5. Also, the IC50 in series [4] stood at 49.47 µg/mL (≈ 145 µM).

In the case of `CCOc1cccc(NC(=O)C2Cc3cc(OC)c(OC)cc3C2=O)c1` (centres undefined), the pIC50 against Cholinesterase was 5.41; against Acetylcholinesterase it was 6.11. Also, the inhibition in [1] stood at 28.3%. This molecule yielded a logP in series [2] of 2.42. In addition, the Ratio IC50 in series [3] was 5. Moreover, the concentration for half-maximal inhibition (IC50) in [4] came out at 44.89 µg/mL (≈ 126 µM).

In the case of `COc1cc2c(cc1OC)C(=O)C(C(=O)Nc1ccc(C)cc1)C2` (centres undefined), the negative-log IC50 (pIC50) at Cholinesterase was 5.60; against Acetylcholinesterase it was 6.08. Further, the inhibition in series [1] stood at 26.8%. The logP in [2] was 2.69. Further, the Ratio IC50 in series [3] amounted to 3.2. Also, the IC50 in [4] is 67.82 µg/mL (≈ 208 µM).

`COc1ccccc1NC(=O)C1Cc2cc(OC)c(OC)cc2C1=O` (centres undefined): the pIC50 is 5.32 on Cholinesterase and 6.15 on Acetylcholinesterase. The inhibition in series [1] turned out to be 25.6%. For the same molecule, the logP in series [2] turned out to be 2.08. For the same molecule, the Ratio IC50 in [3] is 6.9. Besides, in [4], the IC50 worked out at 45.76 µg/mL (≈ 134 µM).

As to `CCOc1ccc(NC(=O)C2Cc3cc(OC)c(OC)cc3C2=O)cc1` (centres undefined), the figures for the pIC50 on Cholinesterase and at Acetylcholinesterase were 5.58 and 6.24, respectively. Besides, the inhibition in series [1] turned out to be 40.8%. Further, in [2], the logP is 2.42. Besides, in series [3], the Ratio IC50 turned out to be 4.5. The IC50 in [4] was determined as 48.16 µg/mL (≈ 136 µM).

As to `COc1cc2c(cc1OC)C(=O)C(C(=O)Nc1cccc(Br)c1)C2` (centres undefined), the figures for the negative logarithm of the IC50 (pIC50) against Cholinesterase and against Acetylcholinesterase were 5.61 and 6.48, respectively. This molecule had an inhibition in [1] of 31.9%. The molecule further returned a log partition coefficient (logP) in [2] of 3.03. The Ratio IC50 in [3] was found to be 7.4. The IC50 in series [4] was determined as 58.88 µg/mL (≈ 151 µM).

On to `COc1cc2c(cc1OC)C(=O)C(C(=O)Nc1cccc(Cl)c1)C2` (centres undefined), for which the pIC50 was 5.65 at Cholinesterase and 6.33 on Acetylcholinesterase. In series [1], this molecule yielded an inhibition of 37.4%. The molecule further gave a logP in series [2] of 2.76. The Ratio IC50 in series [3] turned out to be 4.8. Also, the IC50 in series [4] was 76.32 µg/mL (≈ 221 µM).

With `COc1cc2c(cc1OC)C(=O)C(C(=O)Nc1cccc(C)c1)C2` (centres undefined), the pIC50 is 5.65 against Cholinesterase and 6.11 at Acetylcholinesterase. Further, in [1], the inhibition was found to be 19.1%. Also, the lipophilicity (logP) in series [2] worked out at 2.69. Further, the Ratio IC50 in series [3] was determined as 2.9. Moreover, the IC50 in series [4] is 55.83 µg/mL (≈ 172 µM).

In the case of `COc1cc2c(cc1OC)C(=O)C(C(=O)Nc1ccccc1)C2` (centres undefined), the pIC50 is 5.50 against Cholinesterase and 6.04 against Acetylcholinesterase. The molecule also showed an inhibition in series [1] of 14.3%. Further, the log partition coefficient (logP) in series [2] came to 2.2. Further, the Ratio IC50 in series [3] was determined as 3.4. Further, in series [4], the IC50 came out at 61.28 µg/mL (≈ 197 µM).

`COc1cc2c(cc1OC)C(=O)C(C(=O)Nc1ccccc1Br)C2` (centres undefined): the values for the negative-log IC50 (pIC50) against Cholinesterase and against Acetylcholinesterase were 5.47 and 6.92, respectively. The inhibition in series [1] stood at 52.8%. The molecule also yielded a logP in series [2] of 3.03. Besides, the Ratio IC50 in series [3] came to 28.3. In series [4], the IC50 was determined as 65.44 µg/mL (≈ 168 µM).

For the molecule `CCc1cccc(NC(=O)C2Cc3cc(OC)c(OC)cc3C2=O)c1` (centres undefined), the values for the pIC50 against Cholinesterase and against Acetylcholinesterase were 5.53 and 6.17, respectively. Besides, the inhibition in series [1] is 27.4%. In series [2], the logP worked out at 3.11. The Ratio IC50 in series [3] was 4.4. Besides, the 50% inhibitory concentration (IC50) in series [4] was 64.11 µg/mL (≈ 189 µM).

For `Cc1c(C)c2c(c(C)c1O)CC[C@@](C)(CCC[C@H](C)CCC[C@H](C)CCCC(C)C)O2` [ALPHA-TOCOPHEROL], in series [4], the concentration for half-maximal inhibition (IC50) was found to be 31.74 µg/mL (≈ 73.7 µM).
